Experimental data from different studies.
Protocols differ between the studies behind these lines.

`COc1ccc2c(c1OC)C(=O)O[C@@H]2[C@H]1c2c(cc3c(c2OC)OCO3)CCN1C` has an IC50 of 16.3 µM (HN-6; cell growth or viability; 72 h).
`COc1cc(Nc2nccc(-c3cnn4nc(OC)ccc34)n2)cc(C(F)(F)F)c1` has an IC50 of 0.19 µM (A2058; cell growth or viability; ATP luminescence).
`O=C(O)c1cc(O)c2c(c1)C(=O)c1cccc(O)c1C2=O` has an IC50 of 210 µM (HK-2; cell growth or viability; MTT; 24 h).
`CC(C)C[C@H](NC(=O)[C@H](Cc1ccccc1)NC(=O)c1cnccn1)B(O)O` gave an IC50 of 0.022 µM (RERF-LC-Ad2; cell growth or viability; ATP luminescence).
With `COc1ccc(-c2nc(C(=O)Nc3nnc(-c4cc5ccccc5[nH]4)s3)cc3c2[nH]c2ccccc23)cc1` the IC50 was 71.2 µM (BEAS-2B; cell growth or viability; MTT; 72 h).
`COc1c(O)cc2c(c1O)C(=O)c1c(cc(C)c(O)c1OC)C2=O` gave an IC50 of > 500 µM (HK-2; cell growth or viability; MTT; 24 h).
`COc1ccc2[nH]cc(S(C)(=O)=Nc3cc(OC)c(OC)c(OC)c3)c2c1` (centres unmarked) has an IC50 of > 40 µM (C4-2; cell growth or viability; MTT; 48 h).
`Cc1c[nH]c(/C=C2\C(=O)Nc3ccccc32)c1CCC(=O)O` gave an IC50 of 6 µM (RT-112; cell growth or viability; MTT; 5 days).
`COc1cc([C@@H]2c3cc4c(cc3[C@@H](O[C@@H]3O[C@@H]5CO[C@@H](C)O[C@H]5[C@H](O)[C@H]3O)[C@H]3COC(=O)[C@H]23)OCO4)cc(OC)c1O` gave an IC50 of 11.2 µM (BEAS-2B; cell growth or viability).
For `COc1cccc2c1C(=O)c1c(O)c3c(c(O)c1C2=O)C[C@@](O)(C(=O)CO)C[C@@H]3O[C@H]1C[C@H](N)[C@H](O)[C@H](C)O1`, the IC50 was 0.71 µg/mL (KATO III; cell growth or viability; MTT; 48 h).
With `COc1cc(O)c2c(c1)C(=O)c1cc(C)cc(O)c1C2=O` the IC50 was > 500 µM (HK-2; cell growth or viability; MTT; 24 h).
For `COC(C)(C)CCC[C@](C)(O)[C@H]1CC[C@]2(C)[C@@H]1[C@H](O)C[C@@H]1[C@@]3(C)CC[C@H](O)C(C)(C)[C@@H]3CC[C@]12C`, the IC50 was 24.6 µM (BEAS-2B; cell growth or viability; MTT; 72 h).
The IC50 of `Clc1ccc2c(c1)N=C(N1CCNCC1)c1ccccc1N2` is reported as > 20 µM (HN-6; cell growth or viability; 72 h).
With `CC(C)(C)C1=CC(=NNc2ccc(C#N)cc2)C=C(C(C)(C)C)C1=O` the IC50 was > 100 µM (human Fibroblast; cell growth or viability; resazurin; 24 h).
With `CCN1C(=O)N(c2c(F)c(OC)cc(OC)c2F)Cc2cnc3[nH]c(CN4CCOCC4)cc3c21` the IC50 was 0.00522 µM (RT-112; cell growth or viability; ATP luminescence; 96 h).
`N=C(N)c1ccc(N=Nc2c(O)ccc3cc(O)ccc23)cc1` gave an IC50 of 20 µM (MDA-MB-468; cell growth or viability; MTT).
For `COc1ccc(CCN(C)CCc2ccc(OC)c(OC)c2)cc1OC`, the IC50 was > 20 µM (HN-6; cell growth or viability; 72 h).
The IC50 of `C=C(C)C(=O)Nc1ccc(-c2c(-c3ccc(Oc4nccc(C)n4)c(F)c3)c3c(N)ncnc3n2C)cc1` is reported as 0.00129 µM (KATO III; cell growth or viability; ATP luminescence; 96 h).
The IC50 of `CC(C)C(=O)SCCCCCCC(=O)Nc1nc(-c2ccccc2)cs1` is reported as 5.9 µM (HN-6; cell growth or viability; 72 h).
The IC50 of `CCN1CCN(c2ccc(Nc3cc(N(C)C(=O)Nc4c(Cl)c(OC)cc(OC)c4Cl)ncn3)cc2)CC1` is reported as 0.00222 µM (KATO III; cell growth or viability; ATP luminescence; 96 h).
The IC50 of `COc1ccc2[nH]cc(C(=O)C(=O)CCCc3c[nH]c4ccccc34)c2c1` is reported as > 100 µM (C4-2; cell growth or viability; MTT).
The IC50 of `O=C1NCCc2[nH]c(-c3ccncc3)cc21` is reported as 3.58 µM (LOX IMVI; cell growth or viability).
For `COC(=O)CN=c1scc(-c2ccccc2)n1-c1ccccc1`, the IC50 was 81.5 µM (Panc 02.03; cell growth or viability; MTT; 72 h).
`O=C(CNC(=O)c1cccc2ccccc12)Nc1ccccc1Oc1cccc(O)c1` gave an IC50 of 0.539 µM (SK-N-DZ; cell growth or viability).
`CC1(C)[C@@H](O)CC[C@]2(C)[C@H]3C(=O)C=C4[C@@H]5C[C@@](C)(C(=O)O)CC[C@]5(C)CC[C@@]4(C)[C@]3(C)CC[C@@H]12` gave an IC50 of 10.2 µM (SGC-7901; cell growth or viability; MTT; 48 h).
`O=C(c1cc(Cc2n[nH]c(=O)c3ccccc23)ccc1F)N1CCN(C(=O)C2CC2)CC1` has an IC50 of 2.43 µM (KATO III; colony formation).
For `Nc1ccc(Cl)c[n+]1[Pt-2]([Cl])([Cl])[n+]1cc(Cl)ccc1N`, the IC50 was 6.33 µM (BEAS-2B; cell growth or viability; MTT; 48 h).
With `CCOc1ccc(C(=O)NN=C2C=C(C(C)(C)C)C(=O)C(C(C)(C)C)=C2)cc1` the IC50 was > 100 µM (human Fibroblast; cell growth or viability; resazurin; 24 h).
For `CC(=O)CC(c1ccccc1)c1c(O)c2ccccc2oc1=O` (centres unmarked), the IC50 was > 20 µM (HN-6; cell growth or viability; 72 h).
The IC50 of `COc1ccc2c(C(=O)C(=O)NCCc3c[nH]c4ccccc34)c[nH]c2c1` is reported as > 100 µM (C4-2; cell growth or viability; MTT).
The IC50 of `COC(=O)CN=c1scc(-c2ccccc2)n1-c1ccccc1C` is reported as > 100 µM (Panc 02.03; cell growth or viability; MTT; 72 h).
With `O=C(CNC(=O)c1cccc2ccccc12)Nc1ccccc1Oc1ccc(O)cc1` the IC50 was 0.467 µM (SK-N-DZ; cell growth or viability).
The IC50 of `CC(C)(C=O)Cc1cc(C(C)(C)C)c(O)c(C(C)(C)C)c1` is reported as > 20 µM (HN-6; cell growth or viability; 72 h).
For `CCN(CC)CCCCNc1ncc2cc(-c3cc(OC)cc(OC)c3)c(NC(=O)NC(C)(C)C)nc2n1`, the IC50 was 0.015 µM (RT-112; cell growth or viability; MTT; 5 days).
With `Nc1ncnc2c1ncn2[C@@H]1O[C@H](CO)[C@@H](O)[C@@H]1O` the IC50 was > 20 µM (HN-6; cell growth or viability; 72 h).
For `O=C(NCCc1c[nH]c2ccccc12)C(=O)c1c[nH]c2ccc(Br)cc12`, the IC50 was > 100 µM (C4-2; cell growth or viability; MTT).
With `NCCc1ccc(O)c(O)c1` the IC50 was > 20 µM (HN-6; cell growth or viability; 72 h).
`CCCCC/C=C\C/C=C\C/C=C\C/C=C\CCCC(=O)C(F)(F)F` has an IC50 of 22.8 µM (MEL-JUSO; cell growth or viability; MTS; 72 h).
